ChEMBL document CHEMBL2346496, “Discovery of new benzothiazole-based inhibitors of breakpoint cluster region-Abelson kinase including the T315I mutant” (J Med Chem, 2013)
≈ marks a conversion by molar mass, not a printed value.

Experiments:
K562 = assay: cells; conditions: Homo sapiens
cells [1] = conditions: Mus musculus, BaF3, 48 h
cells [2] = conditions: Mus musculus, BaF3, 48 h; remark: listed apart in the source
cells [3] = conditions: Mus musculus, BaF3, 48 h; remark: listed apart in the source
[4] = Stability of the compound at 37 degC at pH 6.7 after 24 hrs by UPLC method; type: physicochemical; conditions: buffer, read-out: Stability
In short: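 Stability followed by UPLC over 24 h at 37 °C, pH 6.7.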

[5] = Aqueous solubility of the compound at pH 6.7; type: physicochemical
[6] = biological target: Tyrosine-protein kinase ABL1 (Homo sapiens, UniProt P00519, T315I); assay: Inhibition of breakpoint cluster region-Abelson tyrosine kinase T315I mutant (unknown origin) using [gamma-33P]ATP as substrate by radiometric kinase assay
[7] = biological target: Proto-oncogene tyrosine-protein kinase Src (Homo sapiens) (UniProt P12931); assay: Inhibition of SRC (unknown origin) at 1 uM relative to control; values are per cent of control
[8] = biological target: Hepatocyte growth factor receptor (Homo sapiens) (UniProt P08581); assay: Inhibition of MET (unknown origin) at 1 uM relative to control; values are per cent of control
[9] = biological target: Mast/stem cell growth factor receptor Kit (Homo sapiens) (UniProt P10721); assay: Inhibition of KIT (unknown origin) at 1 uM relative to control; values are per cent of control
[10] = biological target: Focal adhesion kinase 1 (Homo sapiens) (UniProt Q05397); assay: Inhibition of FAK (unknown origin) at 1 uM relative to control; values are per cent of control
[11] = biological target: Angiopoietin-1 receptor (Homo sapiens) (UniProt Q02763); assay: Inhibition of TIE2 (unknown origin) at 1 uM relative to control; values are per cent of control
[12] = biological target: Ribosomal protein S6 kinase alpha-3 (Homo sapiens) (UniProt P51812); assay: Inhibition of RSK2 (unknown origin) at 1 uM relative to control; values are per cent of control
[13] = biological target: Serine/threonine-protein kinase PLK3 (Homo sapiens) (UniProt Q9H4B4); assay: Inhibition of PLK3 (unknown origin) at 1 uM relative to control; values are per cent of control
[14] = biological target: Serine/threonine-protein kinase pim-1 (Homo sapiens) (UniProt P11309); assay: Inhibition of PIM1 (unknown origin) at 1 uM relative to control; values are per cent of control
[15] = biological target: Serine/threonine-protein kinase PLK1 (Homo sapiens) (UniProt P53350); assay: Inhibition of PLK1 (unknown origin) at 1 uM relative to control; values are per cent of control
[16] = biological target: Serine/threonine-protein kinase PAK 1 (Homo sapiens) (UniProt Q13153); assay: Inhibition of PAK1 (unknown origin) at 1 uM relative to control; values are per cent of control
[17] = biological target: Dual specificity mitogen-activated protein kinase kinase 2 (Homo sapiens) (UniProt P36507); assay: Inhibition of MEK2 (unknown origin) at 1 uM relative to control; values are per cent of control
[18] = biological target: Dual specificity mitogen-activated protein kinase kinase 1 (Homo sapiens) (UniProt Q02750); assay: Inhibition of MEK1 (unknown origin) at 1 uM relative to control; values are per cent of control
Sequence of Dual specificity mitogen-activated protein kinase kinase 1 (Homo sapiens) (Q02750 whole entry): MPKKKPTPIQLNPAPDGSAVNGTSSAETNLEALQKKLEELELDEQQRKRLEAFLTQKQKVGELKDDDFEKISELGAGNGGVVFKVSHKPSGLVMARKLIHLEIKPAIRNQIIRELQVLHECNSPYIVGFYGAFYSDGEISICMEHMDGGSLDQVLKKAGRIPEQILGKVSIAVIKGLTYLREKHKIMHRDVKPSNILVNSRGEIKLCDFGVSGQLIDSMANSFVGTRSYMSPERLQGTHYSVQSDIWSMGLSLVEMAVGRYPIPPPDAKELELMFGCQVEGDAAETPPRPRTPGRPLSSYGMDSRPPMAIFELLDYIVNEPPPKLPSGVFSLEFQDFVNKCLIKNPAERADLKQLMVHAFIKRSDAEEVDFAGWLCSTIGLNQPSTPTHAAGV

[19] = biological target: Mitogen-activated protein kinase 8 (Homo sapiens) (UniProt P45983); assay: Inhibition of JNK1 (unknown origin) at 1 uM relative to control; values are per cent of control
[20] = biological target: Tyrosine-protein kinase JAK2 (Homo sapiens) (UniProt O60674); assay: Inhibition of JAK2 (unknown origin) at 1 uM relative to control; values are per cent of control
[21] = biological target: Receptor-type tyrosine-protein kinase FLT3 (Homo sapiens) (UniProt P36888); assay: Inhibition of FLT3 (unknown origin) at 1 uM relative to control; values are per cent of control
[22] = biological target: Mitogen-activated protein kinase 3 (Homo sapiens) (UniProt P27361); assay: Inhibition of ERK1 (unknown origin) at 1 uM relative to control; values are per cent of control
[23] = biological target: Epidermal growth factor receptor (Homo sapiens) (UniProt P00533); assay: Inhibition of EGFR (unknown origin) at 1 uM relative to control; values are per cent of control
[24] = biological target: Cyclin-dependent kinase 2 (Homo sapiens) (UniProt P24941); assay: Inhibition of CDK2 (unknown origin) at 1 uM relative to control; values are per cent of control
[25] = biological target: Serine/threonine-protein kinase B-raf (Homo sapiens) (UniProt P15056); assay: Inhibition of BRAF (unknown origin) at 1 uM relative to control; values are per cent of control
[26] = biological target: RAC-alpha serine/threonine-protein kinase (Homo sapiens) (UniProt P31749); assay: Inhibition of AKT1 (unknown origin) at 1 uM relative to control; values are per cent of control
[27] = biological target: Rho-associated protein kinase 2 (Homo sapiens) (UniProt O75116); assay: Inhibition of ROCK2 (unknown origin) at 1 uM relative to control; values are per cent of control
Sequence of Rho-associated protein kinase 2 (Homo sapiens) (O75116 whole entry, looked up): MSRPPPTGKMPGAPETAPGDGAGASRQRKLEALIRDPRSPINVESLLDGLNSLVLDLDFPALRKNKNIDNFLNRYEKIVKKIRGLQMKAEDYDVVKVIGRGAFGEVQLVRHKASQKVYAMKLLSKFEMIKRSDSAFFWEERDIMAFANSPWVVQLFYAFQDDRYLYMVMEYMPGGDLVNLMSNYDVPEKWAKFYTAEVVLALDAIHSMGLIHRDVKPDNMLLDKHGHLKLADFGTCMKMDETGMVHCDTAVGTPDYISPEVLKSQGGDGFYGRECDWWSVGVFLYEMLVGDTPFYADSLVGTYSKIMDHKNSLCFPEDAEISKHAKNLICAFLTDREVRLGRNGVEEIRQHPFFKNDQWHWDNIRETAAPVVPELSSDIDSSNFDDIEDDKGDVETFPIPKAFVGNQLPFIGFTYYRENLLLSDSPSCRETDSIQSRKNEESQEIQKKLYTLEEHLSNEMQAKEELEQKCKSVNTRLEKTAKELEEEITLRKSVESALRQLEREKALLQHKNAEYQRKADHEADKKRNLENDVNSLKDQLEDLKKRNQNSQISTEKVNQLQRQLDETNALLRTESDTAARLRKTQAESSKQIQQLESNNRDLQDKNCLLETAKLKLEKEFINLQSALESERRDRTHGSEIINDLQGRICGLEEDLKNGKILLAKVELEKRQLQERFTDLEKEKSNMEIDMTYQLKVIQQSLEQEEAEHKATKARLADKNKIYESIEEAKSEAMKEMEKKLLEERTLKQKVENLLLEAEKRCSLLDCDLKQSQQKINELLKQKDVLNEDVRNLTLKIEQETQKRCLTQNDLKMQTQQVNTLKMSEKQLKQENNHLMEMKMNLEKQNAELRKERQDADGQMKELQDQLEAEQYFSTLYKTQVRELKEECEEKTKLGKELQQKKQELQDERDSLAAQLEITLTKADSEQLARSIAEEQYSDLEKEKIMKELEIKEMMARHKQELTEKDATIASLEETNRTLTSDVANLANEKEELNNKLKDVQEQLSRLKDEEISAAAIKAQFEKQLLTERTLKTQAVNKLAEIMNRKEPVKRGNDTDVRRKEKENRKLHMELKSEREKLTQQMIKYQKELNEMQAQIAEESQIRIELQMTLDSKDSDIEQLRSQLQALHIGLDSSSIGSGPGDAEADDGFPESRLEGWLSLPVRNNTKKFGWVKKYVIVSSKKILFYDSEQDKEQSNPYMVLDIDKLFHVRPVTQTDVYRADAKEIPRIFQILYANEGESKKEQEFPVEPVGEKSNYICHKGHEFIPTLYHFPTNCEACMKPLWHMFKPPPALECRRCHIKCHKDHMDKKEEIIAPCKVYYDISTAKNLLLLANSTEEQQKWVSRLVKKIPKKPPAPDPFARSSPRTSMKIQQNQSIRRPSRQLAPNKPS

[28] = biological target: 3-phosphoinositide-dependent protein kinase 1 (Homo sapiens) (UniProt O15530); assay: Inhibition of PDPK1 (unknown origin) at 1 uM relative to control; values are per cent of control
[29] = biological target: Insulin-like growth factor 1 receptor (Homo sapiens) (UniProt P08069); assay: Inhibition of IGF1R (unknown origin) at 1 uM relative to control; values are per cent of control
[30] = biological target: Glycogen synthase kinase-3 beta (Homo sapiens) (UniProt P49841); assay: Inhibition of GSK3b (unknown origin) at 1 uM relative to control; values are per cent of control
[31] = biological target: Fibroblast growth factor receptor 2 (Homo sapiens) (UniProt P21802); assay: Inhibition of FGFR2 (unknown origin) at 1 uM relative to control; values are per cent of control
Homo sapiens [32] = species on record: Homo sapiens; assay: Inhibition of CDK11 (unknown origin) at 1 uM relative to control; values are per cent of control
[33] = biological target: Aurora kinase B (Homo sapiens) (UniProt Q96GD4); assay: Inhibition of AURKB (unknown origin) at 1 uM relative to control; values are per cent of control
[34] = biological target: Aurora kinase A (Homo sapiens) (UniProt O14965); assay: Inhibition of AURKA (unknown origin) at 1 uM relative to control; values are per cent of control
[35] = biological target: Vascular endothelial growth factor receptor 2 (Homo sapiens) (UniProt P35968); assay: Inhibition of VEGFR2 (unknown origin) at 1 uM relative to control; values are per cent of control
Sequence of Vascular endothelial growth factor receptor 2 (Homo sapiens) (P35968 whole entry, canonical isoform): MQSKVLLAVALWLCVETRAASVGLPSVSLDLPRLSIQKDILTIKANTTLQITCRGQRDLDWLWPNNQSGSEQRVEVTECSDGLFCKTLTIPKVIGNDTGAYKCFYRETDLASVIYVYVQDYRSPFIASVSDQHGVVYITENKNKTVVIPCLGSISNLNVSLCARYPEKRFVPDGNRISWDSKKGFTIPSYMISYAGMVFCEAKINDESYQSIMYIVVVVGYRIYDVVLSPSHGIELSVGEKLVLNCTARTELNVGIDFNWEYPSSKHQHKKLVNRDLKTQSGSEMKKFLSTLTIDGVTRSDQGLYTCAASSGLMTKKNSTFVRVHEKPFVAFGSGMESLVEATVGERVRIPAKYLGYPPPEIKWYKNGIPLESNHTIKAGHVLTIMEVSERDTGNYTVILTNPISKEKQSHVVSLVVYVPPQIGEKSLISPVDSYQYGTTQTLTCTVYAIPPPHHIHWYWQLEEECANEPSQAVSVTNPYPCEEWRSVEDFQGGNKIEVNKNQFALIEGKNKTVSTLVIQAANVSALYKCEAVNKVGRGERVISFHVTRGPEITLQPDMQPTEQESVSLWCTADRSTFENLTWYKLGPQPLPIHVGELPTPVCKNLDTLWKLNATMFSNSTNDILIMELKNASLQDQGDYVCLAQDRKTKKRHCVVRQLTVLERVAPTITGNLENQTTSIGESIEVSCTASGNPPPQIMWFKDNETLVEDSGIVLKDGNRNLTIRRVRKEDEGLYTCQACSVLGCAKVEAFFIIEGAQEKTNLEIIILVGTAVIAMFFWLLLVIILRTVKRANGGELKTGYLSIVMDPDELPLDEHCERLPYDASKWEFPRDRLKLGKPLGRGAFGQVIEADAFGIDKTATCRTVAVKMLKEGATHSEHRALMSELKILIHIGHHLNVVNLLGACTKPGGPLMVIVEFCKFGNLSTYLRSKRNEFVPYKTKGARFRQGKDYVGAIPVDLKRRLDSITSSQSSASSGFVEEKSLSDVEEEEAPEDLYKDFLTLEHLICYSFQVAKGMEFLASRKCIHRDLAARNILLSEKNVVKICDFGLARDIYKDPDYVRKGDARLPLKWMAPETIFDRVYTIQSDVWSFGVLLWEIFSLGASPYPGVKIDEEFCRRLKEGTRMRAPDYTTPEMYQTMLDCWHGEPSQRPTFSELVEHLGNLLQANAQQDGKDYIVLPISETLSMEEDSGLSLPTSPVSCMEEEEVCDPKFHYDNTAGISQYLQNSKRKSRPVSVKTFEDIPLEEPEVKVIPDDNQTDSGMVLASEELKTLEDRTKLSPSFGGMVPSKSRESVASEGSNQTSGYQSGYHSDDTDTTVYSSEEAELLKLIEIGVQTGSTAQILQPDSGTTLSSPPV

[36] = biological target: Phosphatidylinositol 4,5-bisphosphate 3-kinase catalytic subunit alpha isoform (Homo sapiens) (UniProt P42336); assay: Inhibition of PI3KCA (unknown origin) at 1 uM relative to control; values are per cent of control
[37] = biological target: cAMP-dependent protein kinase catalytic subunit alpha (Homo sapiens) (UniProt P17612); assay: Inhibition of PKAC-a (unknown origin) at 1 uM relative to control; values are per cent of control
[38] = biological target: Platelet-derived growth factor receptor beta (Homo sapiens) (UniProt P09619); assay: Inhibition of PDGFRB (unknown origin) at 1 uM relative to control; values are per cent of control
Sequence of Platelet-derived growth factor receptor beta (Homo sapiens) (P09619 whole entry): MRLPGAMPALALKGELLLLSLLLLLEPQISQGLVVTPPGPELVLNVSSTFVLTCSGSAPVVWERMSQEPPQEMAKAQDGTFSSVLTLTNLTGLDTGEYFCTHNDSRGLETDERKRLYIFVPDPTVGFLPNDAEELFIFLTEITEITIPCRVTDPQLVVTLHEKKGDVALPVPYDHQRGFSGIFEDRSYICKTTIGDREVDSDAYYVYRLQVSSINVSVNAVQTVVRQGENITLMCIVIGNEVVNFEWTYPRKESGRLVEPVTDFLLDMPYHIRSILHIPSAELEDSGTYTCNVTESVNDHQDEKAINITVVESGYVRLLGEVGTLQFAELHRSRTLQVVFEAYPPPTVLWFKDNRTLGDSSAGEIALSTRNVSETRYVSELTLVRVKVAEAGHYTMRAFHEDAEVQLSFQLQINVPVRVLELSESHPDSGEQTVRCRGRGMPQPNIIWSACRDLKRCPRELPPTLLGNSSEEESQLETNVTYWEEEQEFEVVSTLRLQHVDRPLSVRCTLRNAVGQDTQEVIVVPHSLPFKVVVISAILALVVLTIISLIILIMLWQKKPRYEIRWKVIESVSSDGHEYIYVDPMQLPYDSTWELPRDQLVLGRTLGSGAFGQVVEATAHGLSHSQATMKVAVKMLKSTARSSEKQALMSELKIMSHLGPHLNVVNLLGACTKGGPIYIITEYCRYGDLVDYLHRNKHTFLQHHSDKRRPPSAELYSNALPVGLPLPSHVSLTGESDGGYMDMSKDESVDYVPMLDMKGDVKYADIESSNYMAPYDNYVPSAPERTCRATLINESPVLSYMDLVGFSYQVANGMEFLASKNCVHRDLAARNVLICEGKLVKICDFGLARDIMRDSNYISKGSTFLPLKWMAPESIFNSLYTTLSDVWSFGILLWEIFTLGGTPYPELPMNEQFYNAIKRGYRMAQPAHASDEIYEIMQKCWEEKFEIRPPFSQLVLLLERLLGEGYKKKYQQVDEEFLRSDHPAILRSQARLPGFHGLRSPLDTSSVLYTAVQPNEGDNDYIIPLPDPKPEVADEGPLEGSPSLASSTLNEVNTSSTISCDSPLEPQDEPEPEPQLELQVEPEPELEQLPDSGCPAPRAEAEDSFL

[39] = biological target: Platelet-derived growth factor receptor alpha (Homo sapiens) (UniProt P16234); assay: Inhibition of PDGFRA (unknown origin) at 1 uM relative to control; values are per cent of control
[40] = biological target: Mitogen-activated protein kinase 14 (Homo sapiens) (UniProt Q16539); assay: Inhibition of P38alpha (unknown origin) at 1 uM relative to control; values are per cent of control
[41] = biological target: Inhibitor of nuclear factor kappa-B kinase subunit alpha (Homo sapiens) (UniProt O15111); assay: Inhibition of IKK alpha (unknown origin) at 1 uM relative to control; values are per cent of control
Sequence of Inhibitor of nuclear factor kappa-B kinase subunit alpha (Homo sapiens) (O15111 whole entry): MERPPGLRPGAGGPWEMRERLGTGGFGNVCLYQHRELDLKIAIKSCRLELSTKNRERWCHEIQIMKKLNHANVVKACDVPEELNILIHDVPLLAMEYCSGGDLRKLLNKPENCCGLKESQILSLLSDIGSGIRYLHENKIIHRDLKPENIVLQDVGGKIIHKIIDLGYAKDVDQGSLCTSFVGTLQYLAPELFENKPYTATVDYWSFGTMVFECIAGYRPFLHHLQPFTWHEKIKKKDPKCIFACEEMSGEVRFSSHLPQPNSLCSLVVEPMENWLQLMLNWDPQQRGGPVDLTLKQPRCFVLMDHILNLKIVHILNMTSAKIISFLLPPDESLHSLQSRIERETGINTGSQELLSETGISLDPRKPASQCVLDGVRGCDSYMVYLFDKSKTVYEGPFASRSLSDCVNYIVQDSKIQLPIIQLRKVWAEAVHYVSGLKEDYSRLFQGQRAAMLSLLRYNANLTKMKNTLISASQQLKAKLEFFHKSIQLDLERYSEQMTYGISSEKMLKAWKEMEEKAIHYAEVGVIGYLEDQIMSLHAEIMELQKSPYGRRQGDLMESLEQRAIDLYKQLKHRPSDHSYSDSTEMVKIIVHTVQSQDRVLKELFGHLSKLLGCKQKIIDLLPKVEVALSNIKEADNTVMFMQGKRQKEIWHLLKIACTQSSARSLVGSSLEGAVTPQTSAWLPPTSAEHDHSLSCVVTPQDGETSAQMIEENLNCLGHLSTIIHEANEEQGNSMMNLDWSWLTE

[42] = tested on: Tyrosine-protein kinase ABL1 (Homo sapiens), P00519 [T315I]; assay: Inhibition of breakpoint cluster region-Abelson tyrosine kinase T315I mutant (unknown origin) at 1 uM relative to control; values are per cent of control
Homo sapiens [43] = species on record: Homo sapiens; assay: Inhibition of phosphorylated breakpoint cluster region-Abelson tyrosine kinase (unknown origin) at 1 uM relative to control; values are per cent of control
[44] = tested on: Tyrosine-protein kinase ABL1 (Homo sapiens), P00519 [E255K]; assay: Inhibition of phosphorylated breakpoint cluster region-Abelson tyrosine kinase E255K mutant (unknown origin) at 1 uM relative to control; values are per cent of control
BaF3 = assay: Cytotoxicity against mouse BA/F3 cells transfected with Bcr-Abl T315I mutant after 48 hrs by XTT assay

Cc1ccc(NC(=O)c2ccc(CN3CCN(C)CC3)cc2)cc1Nc1nccc(-c2cccnc2)n1 [IMATINIB]
IC50 (K562): 170 nM
IC50 (cells [1]): > 10000 nM
IC50 (cells [2]): 92 nM
IC50 (cells [3]): 4790 nM

COc1ccccc1-c1ccc2nc(NC(=O)NCCN3CCN(C)CC3)sc2c1
remaining at 24 h [4]: 99.7%
solubility [5]: 2240 µg/mL (≈ 5260 µM)
IC50 (K562): 420 nM
IC50 (cells [1]): > 10000 nM
IC50 (cells [2]): 46 nM
IC50 (cells [3]): 78 nM

CCc1ccccc1-c1ccc2nc(NC(=O)NCCN3CCOCC3)sc2c1
IC50 (cells [2]): 280 nM
IC50 (cells [3]): 1440 nM

CCNC(=O)Nc1nc2ccc(-c3ccccc3OC)cc2s1
remaining at 24 h [4]: 100%
solubility [5]: 0.0227 µg/mL (≈ 0.0693 µM)
IC50 [6]: 0.11 nM
IC50 (cells [2]): 3570 nM
IC50 (cells [3]): 2140 nM
residual activity [7]: 72%
residual activity [8]: 100%
residual activity [9]: 79%
residual activity [10]: 100%
residual activity [11]: 100%
residual activity [12]: 58%
residual activity [13]: 87%
residual activity [14]: 100%
residual activity [15]: 100%
residual activity [16]: 93%
residual activity [17]: 100%
residual activity [18]: 100%
residual activity [19]: 100%
residual activity [20]: 100%
residual activity [21]: 94%
residual activity [22]: 100%
residual activity [23]: 100%
residual activity [24]: 100%
residual activity [25]: 100%
residual activity [26]: 67%
residual activity [27]: 100%
residual activity [28]: 67%
residual activity [29]: 100%
residual activity [30]: 100%
residual activity [31]: 100%
residual activity (Homo sapiens [32]): 100%
residual activity [33]: 100%
residual activity [34]: 100%
residual activity [35]: 98%
residual activity [36]: 100%
residual activity [37]: 100%
residual activity [38]: 16%
residual activity [39]: 79%
residual activity [40]: 100%
residual activity [41]: 100%
residual activity [42]: 4.5%
residual activity (Homo sapiens [43]): 5%
residual activity [44]: 4.5%

CCNC(=O)Nc1nc2ccc(C(=O)N3CCN(C)CC3)cc2[nH]1
IC50 [6]: > 100000 nM

CCOc1ccccc1-c1ccc2nc(NC(=O)NCCO)sc2c1
IC50 (cells [2]): 180 nM
IC50 (cells [3]): 1350 nM

CCc1ccccc1-c1ccc2nc(NC(=O)NCCN(C)C)sc2c1
IC50 (cells [2]): 310 nM
IC50 (cells [3]): 410 nM

CCNC(=O)Nc1nc2ccc(C(=O)Nc3ccncc3)cc2[nH]1
IC50 [6]: > 100000 nM

COC(=O)Nc1nc2ccc(C(=O)c3cccs3)cc2[nH]1 [NOCODAZOLE]
IC50 [6]: 640 nM

COc1ccccc1-c1ccc2nc(NC(=O)NCCCO)sc2c1
IC50 (cells [2]): 82 nM
IC50 (cells [3]): 290 nM

CCOc1ccccc1-c1ccc2nc(NC(=O)NCCN3CCNCC3)sc2c1
IC50 (cells [2]): 110 nM
IC50 (cells [3]): 870 nM

COc1ccccc1-c1ccc2nc(NC(=O)NCCN3CCOCC3)sc2c1
IC50 (cells [2]): 100 nM
IC50 (cells [3]): 290 nM
inhibition (BaF3): Dose-dependent effect

CCOc1ccccc1-c1ccc2nc(NC(=O)NCCCO)sc2c1
IC50 (cells [2]): 120 nM
IC50 (cells [3]): 560 nM

COc1ccccc1-c1ccc2nc(NC(=O)NCCO)sc2c1
remaining at 24 h [4]: 100%
solubility [5]: 7.49 µg/mL (≈ 21.8 µM)
IC50 (K562): 120 nM
IC50 (cells [1]): > 10000 nM
IC50 (cells [2]): 89 nM
IC50 (cells [3]): 140 nM

CCOc1ccccc1-c1ccc2nc(NC(=O)NCCN3CCOCC3)sc2c1
IC50 (cells [2]): 210 nM
IC50 (cells [3]): 1090 nM
